# The list is not random: actives were taken first. Their share in the collection is about 2.9%.
# Calb FLC: affects C. albicans growth with fluconazole. growth inhibition, % (test concentration not listed). 300,000 compounds, 0.57% hits. C. albicans CaCi-2 (fluconazole-resistant clinical isolate) + fluconazole, Alamar Blue growth, 48 h;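 active = growth inhibition above about 58% in most replicates, limit read from the data, passing the limit was not always enough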;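 also: all wells also contain fluconazole at 8 µg/ml as a sub-toxic cotreatment; 0% = median of DMSO wells and 100% = median of geldanamycin control wells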
# MC4R antag cAMP: blocks human MC4R cAMP signaling; P32245; MC4R-expressing cells, MTII-stimulated cAMP, LANCE TR-FRET; inhibition, % at 6.5 µM; 360,000 compounds, 0.48% hits; AID 540295;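 active = inhibition above its plate's cutoff, the mean of tested wells on that plate plus 3 SD, cut at about 29% in these data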;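 also: 0% = Melanotan II alone and 100% = Melanotan II plus saturating MCL0020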
#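 Material – human MC4R-expressing U2OS cells · Repeats – no replicates · Detection – TR-FRET with Eu-cAMP and labeled anti-cAMP, 671 nm · Times – compound 30 min, challenge 1 h, detection 1 h · Compound – single nominal compound dose of 6.5 µM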
# Efflux pump inh: inhibitors of Candida antifungal efflux pumps expressed in yeast. inhibition, % at 10 µM. AID 485275. S. cerevisiae Candida pump triplex, Nile Red efflux. 330,000 compounds, 0.44% hits;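 active = plate passing quality check with inhibition over a set limit, or well fluorescence over plate mean plus 4 SD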;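 also: Nile Red retained in pooled yeast measured as flow cytometry median fluorescence; 0% = buffer negative control and 100% = Enniatin B positive control; higher means more Nile Red kept so more efflux inhibition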
# MC4R ag barr: agonists of human melanocortin 4 receptor (MC4R) beta-arrestin; U2OS MC4R beta-arrestin complementation, luminescence; percent of melanotan II response, DMSO zero; 360,000 compounds, 0.98% hits; P32245; AID 540308; activation, % at 8.9 µM;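 active = activation above a per-plate cutoff, the mean activation of sample wells on that plate plus 3 SD, cut at about 8% in these data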
# H9c2 TAG inh: inhibitors of triacylglycerol accumulation. 230,000 compounds, 0.66% hits. H9c2 cells, Nile Red lipid (TAG) fluorescence; cells loaded with 200 µM oleic acid. AID 651582. inhibition, % at 12.5 µM;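 active = pattern-corrected inhibition of lipid staining of at least 50% with the nuclear-stain viability signal not falling by more than 50%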;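 also: 0% = DMSO wells and 100% = triacsin C control wells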
# GalR3 antag: antagonists of human GalR3; 360,000 compounds, 0.44% hits; HEK293 GalR3-CNG cAMP membrane potential fluorescence; galR3 body fused to GalR1 C-terminus; inhibition, % at 3 µM; O60755;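 active = inhibition above the screen-wide average plus 3 SD, cut at about 13% in these data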;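 also: forskolin and galanin both at EC90 stimulate the cells; cAMP rise reported by CNG channel membrane potential dye signal; 0% = forskolin plus galanin with DMSO and 100% = forskolin alone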
# MC4R barr conf: human MC4R beta-arrestin agonism confirmation; U2OS MC4R beta-arrestin recruitment, luminescence; scaled DMSO 0%, Melanotan II 100%; 2,400 compounds, 31% hits; AID 602192; activation, % at 8.9 µM; shares compounds with MC4R ag barr;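 active = mean activation across replicates above the hit cutoff set in the earlier primary screen, cut at about 8% in these data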
# MOR DOR agonist: activates mu-delta opioid heterodimer, MC4R agonist counter-screen | shares compounds with MC4R ag barr | U2OS PathHunter beta-arrestin, beta-gal luminescence; percent of deltorphin B response, DMSO zero | activation, % at 9.2 µM | 2,400 compounds, 5.8% hits;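 active = mean activation across replicates exceeds the hit threshold derived in the earlier primary screen, cut at about 18% in these data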;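 also: 100% = deltorphin B at 0.9 µM final and 0% = DMSO alone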
# Target sequence (P35372 whole entry, looked up): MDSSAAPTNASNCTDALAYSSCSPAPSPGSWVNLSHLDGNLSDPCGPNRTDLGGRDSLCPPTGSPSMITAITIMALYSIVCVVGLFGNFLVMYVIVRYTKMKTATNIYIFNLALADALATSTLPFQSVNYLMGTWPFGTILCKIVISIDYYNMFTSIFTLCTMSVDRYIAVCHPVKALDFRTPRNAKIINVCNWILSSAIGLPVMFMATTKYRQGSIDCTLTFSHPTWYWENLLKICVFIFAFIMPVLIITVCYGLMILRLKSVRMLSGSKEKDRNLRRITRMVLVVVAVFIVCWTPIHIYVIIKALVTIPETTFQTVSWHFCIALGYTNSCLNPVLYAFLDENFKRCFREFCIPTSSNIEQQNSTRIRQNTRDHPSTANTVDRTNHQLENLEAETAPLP
# Target sequence (P41143 whole entry, looked up): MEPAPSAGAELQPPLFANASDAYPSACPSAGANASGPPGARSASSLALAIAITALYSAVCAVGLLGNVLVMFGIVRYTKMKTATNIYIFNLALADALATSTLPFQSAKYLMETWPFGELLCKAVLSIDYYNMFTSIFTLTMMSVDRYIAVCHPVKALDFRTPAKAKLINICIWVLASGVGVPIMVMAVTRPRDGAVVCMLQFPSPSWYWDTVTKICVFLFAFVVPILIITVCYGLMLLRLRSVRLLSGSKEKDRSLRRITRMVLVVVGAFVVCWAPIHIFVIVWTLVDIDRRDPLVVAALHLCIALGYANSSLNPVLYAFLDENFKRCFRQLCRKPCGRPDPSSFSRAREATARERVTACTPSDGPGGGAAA
# * = called active by the depositor; u = inconclusive; x = no result shown.
SMILES,Calb FLC,MC4R antag cAMP,Efflux pump inh,MC4R ag barr,H9c2 TAG inh,GalR3 antag,MC4R barr conf,MOR DOR agonist
COc1cc(NC(=O)C2(C)CCCN2C)cc(OC)c1OC (stereo not given),x,-3,x,0,-4,-2,x,x
CC(=O)c1nn(-c2ccc(Br)cc2)cc1C(=O)c1ccccc1,1,-12,0,29*,7,-4,2,19*
O=C(CSc1nc2cc(Cl)ccc2s1)N1CCN(C(=O)c2ccco2)CC1,-15,-3,0,-2,19,-4,x,x
O=C(Nc1nnc(CCc2ccccc2)s1)c1cccc(F)c1,42,8,0,14*,x,-10,1,5
O=C(O)CCC(=O)Nc1nnc(C(F)(F)F)s1,x,4,0,0,2,0,x,x
COc1ccc2nc(-c3ccc(CN4CCC(c5nc6ccccc6[nH]5)CC4)cc3)c(-c3ccccc3)nc2c1,x,x,x,x,x,-4,x,x
Clc1ccc(/C=N/NC2=Nc3cccc4cccc2c34)cc1,6,-6,1,16*,x,-10,22*,8
COc1ccc(COc2ccsc2C(=O)Nc2ccc(Cl)c(Cl)c2)cc1,-15,-6,0,12*,x,-5,25*,3
COc1ccc(OC)c(NC(=O)COC(=O)c2cc3c(s2)CCC3)c1,26,12,0,20*,-22,-9,7,7
CCc1nc2c(OCc3cccc(Cl)c3)cccn2c1N(C)C(=O)CC(C)C,x,13,x,-2,2,-8,x,x
Cc1ccc(OCC(=O)NC(=S)Nc2cccc(NC(=O)c3ccccc3)c2)cc1,17,-7,0,15*,x,-10,17*,7
Cc1c(-c2ccc(F)cc2)nc(N)c(C#N)c1-c1ccco1,37,3,0,15*,x,-4,3,7
Oc1cc(O)cc(C=Cc2ccc(O)c(O)c2)c1,x,x,x,x,x,-3,x,x
C=CCNC(=O)NC(=O)CSc1nc2cc([N+](=O)[O-])ccc2n1-c1cccc(C(F)(F)F)c1,-6,7,0,11*,x,-5,3,6
Cc1cc2c(C)cc(=O)[nH]c2cc1NC(=O)CCl,2,-2,0,0,33,0,x,x
COc1ccc(-c2nc(-c3ccccc3)c(-c3cc([N+](=O)[O-])ccc3C)[nH]2)cc1O,25,10,0,0,24,-4,x,x
COC(=O)N(C)C[C@H]1OCc2cn(nn2)CCCC(=O)N([C@H](C)CO)C[C@@H]1C,x,x,x,x,x,7,x,x
CC(=O)Nc1cc(-c2ccsc2)cn2c(-c3ccc(F)cc3)cnc12,x,-4,x,18*,-9,-10,13*,4
Nc1ccc(-n2cnc3cc([N+](=O)[O-])ccc32)cc1,17,6,0,-1,15,-3,x,x
Cc1ccc(NCc2nnc(SCC(=O)c3ccc4c(c3)OCCO4)o2)c(C)c1,5,-1,0,2,x,-6,x,x
COc1ccc(C(=O)OCc2cc3cccc(C)c3[nH]c2=O)cc1,8,5,0,15*,x,-5,2,14
Nc1ccc(N(CCO)CCO)cc1,43,-22,0,-1,3,-4,x,x
O=[N+]([O-])c1ccc2c(c1)CCCO[C@]21O[C@H](CCO)C[C@H](O)[C@H]1O,x,x,x,x,x,-4,x,x
C[C@H](CO)N1C[C@H](C)[C@@H](CN(C)C(=O)Nc2ccccc2)Oc2c(NC(=O)Nc3ccc(C(F)(F)F)cc3)cccc2C1=O,x,19,0,-1,x,-5,x,x
CC(=O)Nc1cc(-c2ccc(CO)cc2)cn2c(-c3cccc(C(F)(F)F)c3)cnc12,x,9,x,19*,0,0,20*,3
SMILES,Calb FLC,MC4R antag cAMP,Efflux pump inh,MC4R ag barr,H9c2 TAG inh,GalR3 antag,MC4R barr conf,MOR DOR agonist
Cc1cc(C)c2nc(N3CCC(C(=O)NCC4CCCO4)CC3)sc2c1 (stereo not given),-3,13,0,-3,x,-8,x,x
COc1ccc(Cl)cc1S(=O)(=O)NC(C)C(=O)NCCN1CCOCC1 (stereo not given),x,2,x,0,8,-3,x,x
OC(c1ccc(-c2ccccc2)cc1)c1ncc(-c2ccc(F)cc2)[nH]1 (stereo not given),x,8,x,10*,-19,-5,7,15
O=C(/C=C/c1cccc(F)c1)OCC(=O)N1CCc2ccccc21,x,8,0,28*,15,-4,0,3
COc1cccc(N2CCN(C(=O)CNC(=O)c3sc4ccccc4c3Cl)CC2)c1,7,-4,0,70*,-5,-3,3,3
O=C(CCCOc1ccc(Cl)cc1Cl)N/N=C/c1ccc(Cl)cc1,4,4,0,9.8*,x,-2,8,2
O=C(CCN1C(=O)c2ccccc2C1=O)Nc1ccc(-c2cn3ccsc3n2)cc1,3,9,0,13*,14,3,-1,4
O=S(=O)(N(Cc1ccccc1)[C@H](CO)Cc1ccccc1)N(Cc1ccccc1)[C@H](CO)Cc1ccccc1,x,14,0,28*,21,-4,7,6
COc1ccc(-c2noc(N3CCC(C(=O)Nc4ccc(OC)c(OC)c4)CC3)n2)cc1,-9,7,0,13*,2,x,0,5
CCOC(=O)CSc1c(-c2ccc(Cl)cc2)[nH]c2ccccc12,31,12,0,11*,x,-6,4,14
Cc1cc(C)cc(NC(=O)CSc2cc(C(=O)c3nccn3C)c3ccccc3n2)c1,u,14,0,9.8*,-4,0,3,8
O=C(/C=C/[C@H]1O[C@@H](n2cnc3c(NC(=O)c4ccccc4)ncnc32)[C@H](O)[C@@H]1O)NCc1ccc2c(c1)OCO2,x,x,x,x,x,-4,x,x
Nc1[nH]c(C(=O)c2ccc(Br)cc2)c(-c2ccc(Br)cc2)c1C(=O)NCc1cccc2ccccc12,x,x,x,x,x,-4,x,x
CC(=O)NC(=S)Nc1ccc(NC(=O)COc2ccc(Cl)cc2Cl)cc1,39,0,0,31*,24,-6,4,8
CCOc1ccc(/C=N/OCC(=O)Nc2ccc(OCc3ccccc3)cc2)cc1OC,4,12,0,13*,-7,-3,8.2*,2
CCOC(=O)[C@]12CCCC=C1N(CCC1=CCCCC1)C(=O)[C@H](CC(=O)NCCCN1CCCC1=O)C2,x,x,x,x,x,-6,x,x
CC1CC(C)CN(C(=S)Nc2ccc(SC(F)F)cc2)C1 (stereo not given),-4,12,0,24*,x,-2,5,11
COc1ccccc1NC(=O)COC(=O)c1cc2c(s1)CCC2,x,4,x,2,-1,-3,x,x
O=c1c2cnn(-c3ccc(F)cc3)c2ncn1Cc1ccccc1,4,3,0,14*,-4,-4,0,4

# From PubChem
